Results published in ChEMBL document CHEMBL1145502, “Roxithromycin favorably modifies the initial phase of resistance against infection with macrolide-resistant Streptococcus pneumoniae in a murine pneumonia model” (Antimicrob Agents Chemother, 2007).
Values after ≈ are worked out from the molar mass of the structure shown. Active and inactive are the calls of the source. No cut-off for these calls is given here.

How the values were obtained:
Streptococcus pneumoniae [1] = assay: Reduction of pneumolysin production in Streptococcus pneumoniae NMU112 lysates at 10 ug/mL after 12 hrs by Western blot relative to control; format: functional, organism-based
How it was run: (§1)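 NMU112 at 5 × 10⁷ CFU/ml in THY cultured with macrolide at 37°C for 12 h, then whole-cell sonicated lysates run on SDS-PAGE and immunoblotted for pneumolysin. Band densitometry as mean % of drug-free culture; two cultures per dose per experiment, three experiments.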

Streptococcus pneumoniae [2] = assay: Reduction of pneumolysin production in Streptococcus pneumoniae NMU112 lysates at 5 ug/mL after 12 hrs by Western blot relative to control; format: functional, organism-based; how it was run: as §1
Streptococcus pneumoniae [3] = assay: Antimicrobial activity against drug-resistant Streptococcus pneumoniae NMU112 infected CBA/J mouse assessed as median survival time at 20 mg/kg, po relative to control; format: functional
How it was run: (§2)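 Male CBA/J mice, 3-4 weeks old, 28-30 g. Macrolide given by oral gavage in saline for 3 days; RXM, ERY and CLR twice daily at 12-h intervals, AZM once daily. Saline controls. 24 h after the last dose, mice were infected intratracheally with 5 × 10⁴ CFU NMU112 (erm(B)/mef(A)). Kaplan-Meier survival and median survival time, log rank test; 10 mice per group per experiment.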

Streptococcus pneumoniae [4] = assay: Antimicrobial activity against Streptococcus pneumoniae NMU605; format: functional
How it was run: (§3)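 Broth microdilution MIC (NCCLS method) in Mueller-Hinton broth with 3% lysed horse blood; clinical isolates NMU605 (serotype 3) and NMUP45 (serotype 4).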

Streptococcus pneumoniae [5] = assay: Inhibition of pneumococcal surface protein A production in Streptococcus pneumoniae NMU112 lysates at 10 ug/mL after 12 hrs by Western blot relative to control; format: functional, organism-based
How it was run: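 Strain NMU112 (5 × 10⁷ CFU/ml in THY) cultured 12 h at 37°C with drug. Sonicated whole-cell lysates run on SDS-PAGE and Western blotted; bands measured by densitometry as % of drug-free culture. Two cultures per dose, three experiments (n = 5–6).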

Streptococcus pneumoniae [6] = assay: Antimicrobial activity against drug-resistant Streptococcus pneumoniae NMU112 infected CBA/J mouse assessed as median survival time at 10 mg/kg, po relative to control; format: functional; how it was run: as §2
Streptococcus pneumoniae [7] = assay: Antimicrobial activity against Streptococcus pneumoniae NMU112 infected in po dosed CBA/J mouse assessed as delaying in development of bacteremia […]; format: functional, organism-based
Streptococcus pneumoniae [8] = assay: Antimicrobial activity against Streptococcus pneumoniae NMU112; format: functional
How it was run: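 Broth microdilution MIC per NCCLS in Mueller-Hinton broth with 3% lysed horse blood.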

Streptococcus pneumoniae [9] = assay: Antimicrobial activity against Streptococcus pneumoniae NMUP45; format: functional; how it was run: as §3

Structure (SMILES): CC[C@H]1OC(=O)[C@H](C)[C@@H](O[C@H]2C[C@@](C)(OC)[C@@H](O)[C@H](C)O2)[C@H](C)[C@@H](O[C@@H]2O[C@H](C)C[C@H](N(C)C)[C@H]2O)[C@](C)(O)C[C@@H](C)C(=O)[C@H](C)[C@@H](O)[C@]1(C)O [ERYTHROMYCIN]
- Activity (Streptococcus pneumoniae [1]): Active
- Activity (Streptococcus pneumoniae [2]): Active
- MST (Streptococcus pneumoniae [3]): 6.78 days
- MIC (Streptococcus pneumoniae [4]): 0.03 µg/mL (≈ 0.0409 µM)
- Activity (Streptococcus pneumoniae [5]): Active
- MST (Streptococcus pneumoniae [6]): 5.27 days
- Activity (Streptococcus pneumoniae [7]): Active
- MIC (Streptococcus pneumoniae [8]): ≥ 256 µg/mL
- MIC (Streptococcus pneumoniae [9]): 2 µg/mL (≈ 2.73 µM)
